{"source": "ChEMBL document CHEMBL1134287", "about": "“Design and pharmacological activity of phosphinic acid based NAALADase inhibitors” (J Med Chem, 2001)", "data": [{"biological_target": "Glutamate carboxypeptidase 2 (Rattus norvegicus, UniProt P70627)", "sequence (P70627 whole entry)": "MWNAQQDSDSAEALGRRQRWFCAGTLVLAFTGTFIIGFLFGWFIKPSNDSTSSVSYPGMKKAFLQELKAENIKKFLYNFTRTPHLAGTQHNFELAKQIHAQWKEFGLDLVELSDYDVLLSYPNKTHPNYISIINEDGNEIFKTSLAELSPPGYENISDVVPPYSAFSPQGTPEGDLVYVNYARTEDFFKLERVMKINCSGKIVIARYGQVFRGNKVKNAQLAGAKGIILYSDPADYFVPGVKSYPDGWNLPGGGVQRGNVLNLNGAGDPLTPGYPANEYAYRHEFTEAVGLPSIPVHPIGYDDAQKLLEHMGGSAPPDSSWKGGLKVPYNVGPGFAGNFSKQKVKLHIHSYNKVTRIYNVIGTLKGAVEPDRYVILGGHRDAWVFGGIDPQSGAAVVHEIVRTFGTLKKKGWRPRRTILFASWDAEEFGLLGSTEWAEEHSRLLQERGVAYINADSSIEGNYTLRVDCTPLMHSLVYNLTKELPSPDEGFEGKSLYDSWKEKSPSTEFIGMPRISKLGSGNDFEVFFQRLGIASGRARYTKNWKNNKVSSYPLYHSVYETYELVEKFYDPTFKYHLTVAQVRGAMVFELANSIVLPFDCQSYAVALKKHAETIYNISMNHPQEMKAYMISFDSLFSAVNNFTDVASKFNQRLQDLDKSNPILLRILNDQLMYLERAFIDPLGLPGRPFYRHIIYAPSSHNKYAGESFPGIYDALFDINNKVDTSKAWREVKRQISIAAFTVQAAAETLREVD", "assay": "Inhibitory concentration against rat brain NAALADase (Folate hydrolase)", "method_in_brief": "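IC50 values were determined by a method described elsewhere, from two to four independent determinations each. The values refer to racemic material.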", "units": {"IC50": "nM"}, "values": [{"smiles": "O=C(O)CCC(CP(=O)(O)C(O)c1cccc(F)c1)C(=O)O", "note": "(stereo not given)", "IC50": 16}, {"smiles": "O=C(O)CC(CP(=O)(O)O)C(=O)O", "note": "(stereo not given)", "IC50": 2200}, {"smiles": "O=C(O)CCC(CP(=O)(O)Cc1cc(C(F)(F)F)cc(C(F)(F)F)c1)C(=O)O", "note": "(stereo not given)", "IC50": 55}, {"smiles": "CC(CP(=O)(O)CC(CCC(=O)O)C(=O)O)C(=O)OCc1ccccc1", "note": "(stereo not given)", "IC50": 95}, {"smiles": "O=C(O)C(Cc1ccccc1)CP(=O)(O)O", "note": "(stereo not given)", "IC50": 548}, {"smiles": "O=C(O)CCC(CP(=O)(O)c1ccccc1)C(=O)O", "note": "(stereo not given)", "IC50": 2930}, {"smiles": "COc1ccc(NCP(=O)(O)CC(CCC(=O)O)C(=O)O)cc1", "note": "(stereo not given)", "IC50": 3}, {"smiles": "O=C(O)CCC(CP(=O)(O)C(O)c1ccncc1)C(=O)O", "note": "(stereo not given)", "IC50": 10}, {"smiles": "Nc1cccc(CP(=O)(O)CC(CCC(=O)O)C(=O)O)c1", "note": "(stereo not given)", "IC50": 143}, {"smiles": "O=C(O)C(CCc1ccccc1)CP(=O)(O)O", "note": "(stereo not given)", "IC50": 199}, {"smiles": "O=C(O)CCC(CP(=O)(O)CC(CCC(=O)O)C(=O)O)C(=O)O", "note": "(stereo not given)", "IC50": 0.5}, {"smiles": "O=C(O)CCC(CP(=O)(O)CCc1ccccc1)C(=O)O", "note": "(stereo not given)", "IC50": 149}, {"smiles": "O=C(O)C(Cc1cccc(O)c1)CP(=O)(O)O", "note": "(stereo not given)", "IC50": 508}, {"smiles": "O=C(O)CCCC(CP(=O)(O)O)C(=O)O", "note": "(stereo not given)", "IC50": 185}, {"smiles": "N#CCCC(CP(=O)(O)O)C(=O)O", "note": "(stereo not given)", "IC50": 335}, {"smiles": "O=C(O)CCC(CP(=O)(O)Cc1ccccc1F)C(=O)O", "note": "(stereo not given)", "IC50": 156}, {"smiles": "CC(CP(=O)(O)CC(CCC(=O)O)C(=O)O)C(=O)O", "note": "(stereo not given)", "IC50": 1.5}, {"smiles": "O=C(O)CCC(CP(=O)(O)Cc1ccccc1)C(=O)O", "note": "(stereo not given)", "IC50": 53}, {"smiles": "O=C(O)CCC(CP(=O)(O)Cc1cc(F)cc(F)c1)C(=O)O", "note": "(stereo not given)", "IC50": 49}, {"smiles": "CCCP(=O)(O)CC(CCC(=O)O)C(=O)O", "note": "(stereo not given)", "IC50": 360}, {"smiles": "O=C(O)C(CCC1N=NN=N1)CP(=O)(O)O", "note": "(stereo not given)", "IC50": 175}, {"smiles": "Cc1ccc(CP(=O)(O)CC(CCC(=O)O)C(=O)O)cc1", "note": "(stereo not given)", "IC50": 68}, {"smiles": "O=C(O)CCC(CP(=O)(O)CNCc1ccccc1)C(=O)O", "note": "(stereo not given)", "IC50": 59}, {"smiles": "O=C(O)CCC(CP(=O)(O)CC(Cc1ccccc1)C(=O)O)C(=O)O", "note": "(stereo not given)", "IC50": 2}, {"smiles": "O=C(O)CCC(CP(=O)(O)Cc1c(F)c(F)c(F)c(F)c1F)C(=O)O", "note": "(stereo not given)", "IC50": 82}]}]}
